Results reported in article PMC7108400 (Leukemia research, 2019).
“Also recorded” adds a separate entry of the source. Where two headings read alike, the source gives them in different places.

Tests used:
newly diagnosed AML = conditions: cited from earlier work
[1] = system: AML progressed on standard therapy / advanced hematologic malignancies; conditions: single agent, cited from earlier work
[2] = system: first relapse or primary refractory AML; conditions: cited from earlier work
[3] = system: AML cell lines and primary AML cells from patients; conditions: combination with doxorubicin; cited from earlier work
[4] = Panobinostat plasma pharmacokinetics, cycle 1 day 8, non-compartmental; assay type: in vivo, human; conditions: for CL/F / AUC / AUC(0-t) / Vd/F: geometric mean (%CV); for Cmax / AUC / AUC(0-t) / half-life / Tmax / Vd/F: human, plasma, oral; for AUC: AUC0inf; for half-life: T1/2, Median (range); for Tmax: Median (range); for Vd/F: Vz/F
Outline: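 Adults <65 y with newly diagnosed high-risk AML received oral HDAC-inhibitor test compound thrice weekly from day 8, after idarubicin 12 mg/m²/d IV (days 1–3) and ara-C 100 mg/m²/d continuous IV (days 1–7). On cycle 1 day 8, 3 mL blood was drawn pre-dose and at 0.5–28 h. Plasma parameters were derived non-compartmentally; geometric mean (%CV) excluded zero concentrations, and Tmax is median (range).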

BRCA1, CHK1, and RAD51 = conditions: AML cell lines; cited from earlier work
[5] = Dose-limiting toxicities and MTD/RP2D determination; assay type: in vivo
AML = conditions: cited from earlier work
[6] = system: newly diagnosed primary or secondary high-risk AML; assay: Anti-leukemic efficacy; assay type: in vivo, human; conditions: for ORR: 20-mg dose level
de novo AML = conditions: cited from earlier work
[7] = elderly patients (> 65 years), with idarubicin and ara-C
[8] = 20 mg, PAN 20 mg (expansion phase), N=10
[9] = PAN 20 mg (expansion phase), N=12

Compound: Cc1[nH]c2ccccc2c1CCNCc1ccc(/C=C/C(=O)NO)cc1 [panobinostat]
- CR rate (newly diagnosed AML; [7]): 64%
- Median time to relapse (newly diagnosed AML; [7]): 17.0 months
- MTD of panobinostat (newly diagnosed AML; with 8 mg/m^2 idarubicin (day 1–3) and 100 mg/m^2 ara-C (day 1–7), elderly): 10 mg
- Complete remission (CR) ([1]; of 86 patients, 60-mg dose): 2 patients
- MTD of panobinostat alone [1]: 60 mg
- DLTs ([2]; first 2 cohorts, 20 mg and 30 mg thrice weekly): no DLTs occurred
- CR/CRi rate ([2]; plus ara-C and mitoxantrone): 46%
- RP2D of panobinostat ([2]; with mitoxantrone and ara-C as salvage therapy): 50 mg
- Cell death (caspase-dependent apoptosis) [3]: induces cell death
- CL/F ([4]; PAN 15 mg, N=10): 295 (54.7) L/h
- CL/F ([4]; PAN 20 mg (expansion phase), N=10): 193 (32.3) L/h
- CL/F ([4]; PAN 20 mg, N=11): 269 (68.2) L/h
- Tmax, Median (range) ([4]; PAN 25 mg, N=8): 2.02 [1.25–4.90] h
- CL/F ([4]; PAN 25 mg, N=8): 294 (44.3) L/h
- Cmax ([4]; 15 mg): 0.00603 µg/mL
- AUC ([4]; 15 mg, PAN 15 mg, N=10): 0.0508 µg·h/mL
- AUC(0-t) ([4]; 15 mg, AUC0–24, PAN 15 mg, N=10): 0.0425 µg·h/mL
- half-life ([4]; 15 mg, PAN 15 mg, N=10): 8.74 h
- Tmax ([4]; 15 mg, PAN 15 mg, N=10): 3 h
- Vd/F ([4]; 15 mg, PAN 15 mg, N=10): 3920 L
- Cmax ([4]; 20 mg): 0.015 µg/mL
- AUC [4, 8]: 0.103 µg·h/mL
- AUC ([4]; 20 mg, PAN 20 mg, N=11): 0.0743 µg·h/mL
- AUC(0-t) ([4]; 20 mg, AUC0–24, PAN 20 mg (expansion phase), N=10): 0.0927 µg·h/mL
- AUC(0-t) ([4]; 20 mg, AUC0–24, PAN 20 mg, N=11): 0.0626 µg·h/mL
- half-life [4, 8]: 7.94 h
- half-life ([4]; 20 mg, PAN 20 mg, N=11): 9.7 h
- Tmax [4, 8]: 1.98 h
- Tmax ([4]; 20 mg, PAN 20 mg, N=11): 1.05 h
- Vd/F [4, 8]: 1810 L
- Vd/F ([4]; 20 mg, PAN 20 mg, N=11): 3790 L
- Cmax ([4]; 25 mg): 0.0112 µg/mL
- AUC ([4]; 25 mg, PAN 25 mg, N=8): 0.085 µg·h/mL
- AUC(0-t) ([4]; 25 mg, AUC0–24, PAN 25 mg, N=8): 0.0746 µg·h/mL
- half-life ([4]; 25 mg, PAN 25 mg, N=8): 7.81 h
- Vd/F ([4]; 25 mg, PAN 25 mg, N=8): 3360 L
- SAE: sepsis (1 in 25 mg and 1 in 20 mg expansion groups): 2 patients
- Discontinuation, primary reason death (All patients, n=46): 5 (10.9) n (%)
- Discontinuation, primary reason death (PAN 15 mg, n=11): 1 (9.1) n (%)
- Discontinuation, primary reason death (PAN 20 mg (dose expansion), n=12): 3 (25) n (%)
- SAE: infections (all dose groups): 5 patients
- On-treatment deaths during the induction phase (all in the 20 mg expansion dose group): 6.5%
- Deaths during the study period or within 28 days after the end of treatment (all patients): 6 deaths
- Deaths in the induction phase (all patients): 3 deaths
- Deaths overall (induction and consolidation) (all patients): 5 deaths
- Abdominal pain, Any grade (human, in vivo): 3 (6.5) n (%)
- Abdominal pain, Grade 3 or 4 (human, in vivo): 0 (0.0) n (%)
- All-grade cardiac events (human, in vivo): 6.5%
- Alopecia, Any grade (human, in vivo): 3 (6.5) n (%)
- Alopecia, Grade 3 or 4 (human, in vivo): 0 (0.0) n (%)
- Anemia, Any grade (human, in vivo): 17 (37.0) n (%)
- Anemia, Grade 3 or 4 (human, in vivo): 15 (32.6) n (%)
- Anemia, all-grade (human, in vivo): 37%
- Decreased appetite, Any grade (human, in vivo): 10 (21.7) n (%)
- Decreased appetite, Grade 3 or 4 (human, in vivo): 1 (2.2) n (%)
- Decreased appetite, all-grade (human, in vivo): 21.7%
- Diarrhea, Any grade (human, in vivo): 25 (54.3) n (%)
- Diarrhea, Grade 3 or 4 (human, in vivo): 3 (6.5) n (%)
- Discontinuation, primary reason adverse events (human, in vivo): 8 (17.4) n (%)
- Discontinued due to AEs (human, in vivo): 15.8%
- Dyspepsia, Any grade (human, in vivo): 2 (4.3) n (%)
- Dyspepsia, Grade 3 or 4 (human, in vivo): 0 (0.0) n (%)
- Fatigue, Any grade (human, in vivo): 8 (17.4) n (%)
- Fatigue, Grade 3 or 4 (human, in vivo): 1 (2.2) n (%)
- Fatigue, all-grade (human, in vivo): 17.4%
- Febrile neutropenia, Any grade (human, in vivo): 17 (37.0) n (%)
- Febrile neutropenia, Grade 3 or 4 (human, in vivo): 16 (34.8) n (%)
- Febrile neutropenia, all-grade (human, in vivo): 37%
- Grade 3 or 4 AEs suspected to be treatment-related (human, in vivo): 73.9%
- Hypokalemia, Any grade (human, in vivo): 7 (15.2) n (%)
- Hypokalemia, Grade 3 or 4 (human, in vivo): 3 (6.5) n (%)
- Left ventricular dysfunction, Any grade (human, in vivo): 3 (6.5) n (%)
- Left ventricular dysfunction, Grade 3 or 4 (human, in vivo): 2 (4.3) n (%)
- Leukopenia, Any grade (human, in vivo): 2 (4.3) n (%)
- Leukopenia, Grade 3 or 4 (human, in vivo): 2 (4.3) n (%)
- Leukopenia, all-grade (human, in vivo): 4.3%
- Nausea, Any grade (human, in vivo): 18 (39.1) n (%)
- Nausea, Grade 3 or 4 (human, in vivo): 0 (0.0) n (%)
- Neutropenia, Any grade (human, in vivo): 9 (19.6) n (%)
- Neutropenia, Grade 3 or 4 (human, in vivo): 9 (19.6) n (%)
- Neutropenia, all-grade (human, in vivo): 19.6%
- Patients with AEs (human, in vivo): 84.8%
- Pyrexia, Any grade (human, in vivo): 6 (13.0) n (%)
- Pyrexia, Grade 3 or 4 (human, in vivo): 0 (0.0) n (%)
- SAE: cardiac disorders (human, in vivo): 5 patients
- SAE: grade ≥ 3 febrile neutropenia (human, in vivo): 10 patients
- Stomatitis, Any grade (human, in vivo): 9 (19.6) n (%)
- Stomatitis, Grade 3 or 4 (human, in vivo): 0 (0.0) n (%)
- Stomatitis, all-grade (human, in vivo): 19.6%
- Thrombocytopenia, Any grade (human, in vivo): 21 (45.7) n (%)
- Thrombocytopenia, Grade 3 or 4 (human, in vivo): 21 (45.7) n (%)
- Thrombocytopenia, all-grade (human, in vivo): 45.7%
- Treatment discontinuation due to AEs (human, in vivo): 17.4%
- Vomiting, Any grade (human, in vivo): 10 (21.7) n (%)
- Vomiting, Grade 3 or 4 (human, in vivo): 0 (0.0) n (%)
- Vomiting, all-grade (human, in vivo): 21.7%
- Expression of BRCA1, CHK1, and RAD51 (BRCA1, CHK1, and RAD51): decreases the levels of key proteins BRCA1, CHK1, and RAD51; also recorded: reduce the expression of BRCA1, CHK1, and RAD51
- Patients who experienced DLTs during induction ([5]; human, in vivo): 7 patients
- Recommended phase 2 dose (RP2D) of panobinostat ([5]; human, in vivo): 20 mg
- MTD ([5]; patients 18–65 years, staggered schedule with idarubicin and ara-C): not reached
- Grade ≥ 3 AEs (AML; panobinostat 30 mg combined with azacitidine): 97%
- Response rate ([6]; 15-mg dose group): 81.8%
- CRi ([6]; 15-mg dose group (3 patients)): 27.3%
- CR ([6]; 15-mg dose group (6 patients)): 54.5%
- ORR ([6]; escalation phase (9 patients)): 60%
- ORR ([6]; expansion phase (6 patients)): 50%
- Complete remission (CR) ([6]; All patients, N=46): 20 (43.5) n (%)
- Complete remission with incomplete blood count recovery (CRi) ([6]; All patients, N=46): 8 (17.4) n (%)
- Partial remission (PR) ([6]; All patients, N=46): 2 (4.3) n (%)
- Response rate (CR or CRi) ([6]; All patients, N=46): 28 (60.9) n (%)
- Treatment failure ([6]; All patients, N=46): 13 (28.3) n (%)
- Complete remission (CR) ([6]; PAN 15 mg, N=11): 6 (54.5) n (%)
- Complete remission with incomplete blood count recovery (CRi) ([6]; PAN 15 mg, N=11): 3 (27.3) n (%)
- Partial remission (PR) ([6]; PAN 15 mg, N=11): 0 (0.0) n (%)
- Response rate (CR or CRi) ([6]; PAN 15 mg, N=11): 9 (81.8) n (%)
- Treatment failure ([6]; PAN 15 mg, N=11): 1 (9.1) n (%)
- Complete remission (CR) [6, 9]: 5 (41.7) n (%)
- Complete remission with incomplete blood count recovery (CRi) [6, 9]: 1 (8.3) n (%)
- Partial remission (PR) [6, 9]: 1 (8.3) n (%)
- Response rate (CR or CRi) [6, 9]: 6 (50.0) n (%)
- Treatment failure [6, 9]: 3 (25.0) n (%)
- Complete remission (CR) ([6]; PAN 20 mg, N=15): 7 (46.7) n (%)
- Complete remission with incomplete blood count recovery (CRi) ([6]; PAN 20 mg, N=15): 2 (13.3) n (%)
- Partial remission (PR) ([6]; PAN 20 mg, N=15): 0 (0.0) n (%)
- Response rate (CR or CRi) ([6]; PAN 20 mg, N=15): 9 (60.0) n (%)
- Treatment failure ([6]; PAN 20 mg, N=15): 6 (40.0) n (%)
- Complete remission (CR) ([6]; PAN 25 mg, N=8): 2 (25.0) n (%)
- Complete remission with incomplete blood count recovery (CRi) ([6]; PAN 25 mg, N=8): 2 (25.0) n (%)
- Partial remission (PR) ([6]; PAN 25 mg, N=8): 1 (12.5) n (%)
- Response rate (CR or CRi) ([6]; PAN 25 mg, N=8): 4 (50.0) n (%)
- Treatment failure ([6]; PAN 25 mg, N=8): 3 (37.5) n (%)
- Re-induction rate (second induction cycle) ([6]; Ten of 46 patients): 22%
- Overall response rate (ORR) (CR or CRi) ([6]; all 46 patients): 60.9%
- CR with incomplete count recovery (CRi) ([6]; all 46 patients (8 patients)): 17.4%
- Complete remission (CR) ([6]; all 46 patients (20 patients)): 43.5%
- Event-free survival at 1-year ([6]; all patients): 78.3%
- Treatment discontinuation due to disease progression ([6]; all patients (11 patients)): 23.9%
- Median overall survival ([6]; current study): not reached
- Median duration of response ([6]; inadequate number of events at last censoring): not estimable

Compound: Nc1ncn([C@@H]2O[C@H](CO)[C@@H](O)[C@H]2O)c(=O)n1 [azacitidine]
- Grade ≥ 3 AEs (AML; azacitidine alone): 81%

Compound: O=C(CCCCCCC(=O)Nc1ccccc1)NO [vorinostat]
- Median overall survival (de novo AML; median follow-up of 82 weeks): 82 weeks
- All-grade cardiac events (de novo AML; with idarubicin and ara-C): 15%
- Diarrhea (de novo AML; with idarubicin and ara-C): 72%
- Nausea (de novo AML; with idarubicin and ara-C): 65%
